Assay results: ChEMBL document CHEMBL5505965 (Eur J Med Chem, 2024)
In brackets after ≈: the same amount, converted by molar mass.

Tests used:
[1] = Inhibition of NDM1 (unknown origin)
[2] = test system: Escherichia coli; experiment: Synergistic anti-bacterial activity Escherichia coli E.cloni MP30-58 expressing blaIMP- gene assessed as decrease in meropenem MIC at 500 uM; type: functional
[3] = test system: Escherichia coli; experiment: Synergistic anti-bacterial activity Escherichia coli E.cloni MP30-63 expressing blaNDM- gene assessed as decrease in meropenem MIC at 500 uM; type: functional
[4] = test system: Escherichia coli; experiment: Synergistic anti-bacterial activity Escherichia coli E.cloni MP30-57 expressing blaVIM- gene assessed as decrease in meropenem MIC at 500 uM; type: functional
[5] = test system: Escherichia coli; experiment: Synergistic anti-bacterial activity Escherichia coli E.cloni MP30-63 expressing blaNDM- gene assessed as fold reduction in meropenem MIC at 500 uM; type: functional
[6] = test system: Escherichia coli; experiment: Anti-bacterial activity against Escherichia coli E.cloni MP30-63 expressing blaNDM- gene assessed as decrease in bacterial growth; type: functional
Procedure, shortened: (§1)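 Test compound held at a fixed 500 μM in E. coli producing the B1 metallo-β-lactamase (NDM-1, VIM-2 or IMP-26). Growth was checked with the compound alone and in combination with meropenem. Read-out was the meropenem MIC (mg/L) and its fold reduction.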

[7] = test system: Escherichia coli; experiment: Anti-bacterial activity against Escherichia coli E.cloni MP21-05 assessed as decrease in bacterial growth; type: functional
[8] = test system: Escherichia coli; experiment: Anti-bacterial activity against Escherichia coli E.cloni MP30-57 expressing blaVIM- gene assessed as decrease in bacterial growth; type: functional; procedure, shortened: as §1
[9] = test system: Escherichia coli; experiment: Anti-bacterial activity against Escherichia coli E.cloni MP30-58expressing blaIMP- gene assessed as decrease in bacterial growth; type: functional; procedure, shortened: as §1
[10] = test system: Escherichia coli; experiment: Synergistic anti-bacterial activity Escherichia coli E.cloni MP30-57 expressing blaVIM- gene assessed as fold reduction in meropenem MIC at 500 uM; type: functional
[11] = test system: Escherichia coli; experiment: Synergistic anti-bacterial activity Escherichia coli E.cloni MP30-58 expressing blaIMP- gene assessed as fold reduction in meropenem MIC at 500 uM; type: functional

SMILES | IC50 [1] [µM] | other results
O=C(O)[C@H]1CCCN1C(=O)CC(S)C(F)(F)F (some centres not stated) | > 300 | –
O=C(O)[C@H]1CCCN1C(=O)[C@@H](CS)C(F)(F)F | 0.3 | MIC [2]: 4 µg/mL; MIC [3]: 4 µg/mL; MIC [4]: 0.25 µg/mL
O=C(O)c1ccc(CNC(=O)C(CS)C(F)(F)F)cc1 (configuration not stated) | 65 | –
O=C(CC(S)C(F)(F)F)Nc1ccccc1 (configuration not stated) | 22 | –
C[C@@H](O)[C@H]1C(=O)N2C(C(=O)O)=C(S[C@@H]3CN[C@H](C(=O)N(C)C)C3)[C@H](C)[C@H]12 [MEROPENEM] | – | MIC [6]: 32 µg/mL (≈ 83.4 µM); MIC [7]: 0.03 µg/mL (≈ 0.0782 µM); MIC [8]: 0.5 µg/mL (≈ 1.3 µM); MIC [9]: 2 µg/mL (≈ 5.22 µM)
O=C(CC(S)C(F)(F)F)Nc1ccc(C(=O)O)cc1 (configuration not stated) | 5.6 | –
C[C@@H](CS)C(=O)N1CCC[C@@H]1C(=O)O | 64 | –
O=C(O)[C@H]1CCCCN1C(=O)CC(S)C(F)(F)F (some centres not stated) | 145 | –
O=C(CC(S)C(F)(F)F)NCc1ccc(C(=O)O)cc1 (configuration not stated) | > 300 | –
O=C(NCc1ccccc1)[C@@H](CS)C(F)(F)F | 75 | –
O=C(O)[C@H]1CCCN1C(=O)[C@H](CS)C(F)(F)F | 4.5 | –
C[C@@H](CS)C(=O)N1CCC[C@H]1C(=O)O | > 500 | –

More lines, main results first:

IC50 [1] [µM] | SMILES | other results
3.2 | O=C(O)[C@H]1CCCCN1C(=O)C(CS)C(F)(F)F (some centres not stated) | MIC [2]: 0.5 µg/mL; MIC [3]: 0.5 µg/mL; MIC [4]: 0.125 µg/mL; fold change (FC) [5]: 32
37 | O=C(O)[C@@H]1CCCN1C(=O)C(CS)C(F)(F)F (some centres not stated) | –
> 300 | O=C(CC(S)C(F)(F)F)NCc1ccccc1 (configuration not stated) | –
60 | O=C(O)[C@@H]1CCCN1C(=O)[C@H](CS)C(F)(F)F | –
2.2 | O=C(O)C1CCN(C(=O)C(CS)C(F)(F)F)CC1 (configuration not stated) | MIC [2]: 2 µg/mL; MIC [3]: 1 µg/mL; MIC [4]: 0.125 µg/mL; fold change (FC) [5]: 32
10 | O=C(NCc1ccccc1)[C@H](CS)C(F)(F)F | –
> 300 | O=C(O)[C@@H]1CCCN1C(=O)CC(S)C(F)(F)F (some centres not stated) | –
6.1 | O=C(O)[C@@H]1CCCN1C(=O)[C@@H](CS)C(F)(F)F | fold change (FC) [10]: 8; MIC [2]: 0.25 µg/mL; MIC [3]: 4 µg/mL; fold change (FC) [11]: 8; MIC [4]: 0.06 µg/mL
> 300 | O=C(O)C1CCN(C(=O)CC(S)C(F)(F)F)CC1 (configuration not stated) | –
20 | O=C(NCc1ccccc1)C(CS)C(F)(F)F (racemic) | –
3.4 | O=C(Nc1ccccc1)C(CS)C(F)(F)F (configuration not stated) | –
